# T cruzi repl: blocks replication of Trypanosoma cruzi. inhibition, % (concentration not given with the values). 300,000 tested, 1.4% active. T. cruzi beta-gal in NIH3T3, luminescence, 90 h;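 active = mean inhibition across valid replicates above about 55%, limit read from the data; inconclusive = mean below that limit but half or more replicates reach it; inactive = mean below it, under half of replicates reach it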;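 also: signal also drops with host cell toxicity which is not excluded here; 0% = plate median of DMSO wells and 100% = zero luminescence signal; higher percent means less beta-gal luminescence so fewer parasites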
#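 System: mouse NIH/3T3 fibroblasts infected with β-gal-expressing T. cruzi Tulahuen C4 / Input: NIH/3T3 cells, 5,000 per well / Buffer or medium: Low-serum DMEM with 2% FBS / Probe or stimulus: 5000 reporter trypomastigotes per well / Schedule: ≥90 h infection period, 3 h prior cell attachment / Measured by: GalScreen luminescence, 60 min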
# Mdm2-MdmX inh: inhibitors of human Mdm2/MdmX interaction. inhibition, % at 8 µM. O15151+Q00987. SaOS-2 split-luciferase Mdm2/MdmX complementation, luminescence. 330,000 tested, 3% active. AID 485346;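 active = inhibition of at least 50% at 8 µM in the primary screen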
# Target sequence (O15151 whole entry, looked up): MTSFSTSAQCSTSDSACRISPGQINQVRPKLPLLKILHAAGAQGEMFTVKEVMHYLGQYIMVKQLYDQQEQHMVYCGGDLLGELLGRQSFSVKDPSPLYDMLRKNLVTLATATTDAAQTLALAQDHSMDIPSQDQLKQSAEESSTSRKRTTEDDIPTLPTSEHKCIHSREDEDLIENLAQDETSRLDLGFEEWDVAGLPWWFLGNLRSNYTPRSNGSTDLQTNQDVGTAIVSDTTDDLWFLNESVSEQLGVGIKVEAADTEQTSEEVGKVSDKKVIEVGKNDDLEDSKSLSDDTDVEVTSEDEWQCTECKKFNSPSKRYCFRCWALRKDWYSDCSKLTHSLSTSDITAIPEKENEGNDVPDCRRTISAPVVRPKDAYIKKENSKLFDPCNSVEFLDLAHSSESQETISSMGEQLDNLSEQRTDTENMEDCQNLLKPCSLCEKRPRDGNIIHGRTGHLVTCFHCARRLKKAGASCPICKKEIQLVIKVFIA
# Target sequence (Q00987 whole entry, looked up): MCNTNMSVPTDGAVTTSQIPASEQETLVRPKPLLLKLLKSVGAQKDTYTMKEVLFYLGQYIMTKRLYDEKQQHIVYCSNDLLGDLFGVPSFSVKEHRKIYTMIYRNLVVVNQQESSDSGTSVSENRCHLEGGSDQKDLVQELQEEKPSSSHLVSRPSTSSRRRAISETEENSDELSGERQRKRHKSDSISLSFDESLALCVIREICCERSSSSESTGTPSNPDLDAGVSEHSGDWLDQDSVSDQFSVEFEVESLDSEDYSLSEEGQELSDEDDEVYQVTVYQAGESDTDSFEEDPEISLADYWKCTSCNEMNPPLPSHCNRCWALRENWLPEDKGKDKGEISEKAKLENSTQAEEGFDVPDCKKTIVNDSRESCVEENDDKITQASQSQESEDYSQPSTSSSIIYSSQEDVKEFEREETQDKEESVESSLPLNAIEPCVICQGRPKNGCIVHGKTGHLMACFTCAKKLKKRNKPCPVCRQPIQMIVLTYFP
# Calb FLC: C. albicans growth modulation with fluconazole. C. albicans CaCi-2 + fluconazole, Alamar Blue growth, 48 h. growth inhibition, % (concentration not given with the values). AID 1979. 300,000 tested, 0.57% active;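 active = growth inhibition above about 58% in most replicates, limit read from the data, passing the limit was not always enough; inconclusive = exactly half the replicates above a set limit; inactive = most replicates below a set limit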;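 also: all wells also contain fluconazole at 8 µg/ml as a sub-toxic cotreatment; 0% = median of DMSO wells and 100% = median of geldanamycin control wells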
# Beta cell apopt: blocks beta cell apoptosis; 300,000 tested, 0.8% active; INS-1E cytokine-induced death, ATP luminescence, 48 h; percent of positive-control rescue, neutral wells zero; protection from apoptosis, % (test concentration not listed); AID 435005;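 active = Every replicate reaches about 75%, or at least half do and their mean reaches it too, limit read from the data; inconclusive = At least half of replicates reach the limit but their mean does not; inactive = Under half of replicates reach the limit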;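 also: 0% = cytokine-treated negative control wells and 100% = positive control rescue; higher means more ATP so stronger rescue from cytokine killing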
# CSC inhib: cancer stem cell inhibition; inhibition, % at 7.5 µM; cancer stem cell-like cells viability, luminescence; 300,000 tested, 1.1% active; in the data active = inhibition above about 75%; inconclusive = no clear call, values can overlap the other calls; tested in HMLE shEcad cells
# SKKanGAS inh: blocks kanamycin growth of S. pyogenes SKKanGAS strain. BacTiter-Glo, 6 h. inhibition, % at 7.5 µM. 300,000 tested, 1.3% active;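 active = mean replicate score, as percent of positive control median, at least 50; inconclusive = mean below 50 but one replicate at or above 50; inactive = mean and every replicate below 50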;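 also: strain carries kanamycin resistance gene driven by streptokinase promoter and grows in 40 µg/ml kanamycin; loss of luminescence reflects streptokinase promoter inhibition or plain growth inhibition; 0% = median of DMSO wells and 100% = positive control at its reference dose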
# Mdm2 MdmX conf: human Mdm2/MdmX binding inhibition, confirmed; 10,000 tested, 55% active; shares compounds with Mdm2-MdmX inh; inhibition, % at 8 µM; luminescent assay; in the data active = inhibition above about 40%
# Full FLuc ctr: counter-screen for Mdm2/MdmX inhibitors: full-length luciferase; shares compounds with Mdm2-MdmX inh; 6,200 tested, 77% active; SaOS-2 full-length luciferase counterscreen, luminescence; inhibition, % at 8 µM;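 active = mean inhibition at 8 µM reaching about 37%, which flags the compound as non-specific, limit read from the data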;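 also: p53-null SaOS-2 cells with luciferase driven by a doxycycline-inducible promoter; compound on cells about two nights before reading with doxycycline added after day one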
# The depositor's hits bear a star; ? = inconclusive; . = no result given. Only some compounds are listed: those with a hit (about 5.7% of all), similar ones and a draw of the others.
SMILES,T cruzi repl,Mdm2-MdmX inh,Calb FLC,Beta cell apopt,CSC inhib,SKKanGAS inh,Mdm2 MdmX conf,others
COc1ccc(Cl)cc1/C=C/c1ccc2cccc(O)c2n1,34,50*,11,24,58,89*,1,
COc1ccccc1NC(=O)Nc1nc(CC(=O)N2CCN(c3ccc(F)cc3)CC2)cs1,-6,70*,-1,.,5,-2,40*,Full FLuc ctr=83*
C#CCOCCOCCOCCNc1nc(N2CCN(C(=O)CCCCCCCCCCNC(=O)[C@H]([C@@H](C)CC)n3cc(CCCCCN)nn3)CC2)nc(N2CCN(C(=O)CCCCCCCCCCNC(=O)[C@H](CO)n3cc(CCCCCN)nn3)CC2)n1,.,90*,.,56,3,.,1,
Cc1nc(-c2ccc(F)cc2)c(CC(=O)N(C)CC(=O)Nc2ccc(Br)cc2C)s1,7,18,7,3,-8,-4,.,
COc1ccc(C(C)(C)C)cc1NC(=O)c1[nH]c(C)c(C(C)=O)c1C,12,54*,25,9,23,0,12,
CC(C)N(C(=O)[C@H]1C[C@H](CC(=O)NCC23CC4CC(CC(C4)C2)C3)C(=O)N2CCc3c([nH]c4ccc(Cl)cc34)[C@]12C)C(C)C,.,92*,.,.,.,.,50*,Full FLuc ctr=73*
COc1ccc(-n2ncc3c(N4CCN(Cc5ccccc5)CC4)ncnc32)cc1,15,85*,56,5,37,1,64*,Full FLuc ctr=77*
O=C(Nc1ccc2cn[nH]c2c1)c1c(Cl)cccc1Cl,-6,-1,5,.,-8,10,.,
Cc1cccc(C)c1NC(=O)CN(C)C(=O)c1ccccc1Sc1ccccc1C#N,.,-13,.,0,.,.,.,
CC(C)(C)NC(=O)C(c1ccc(-c2ccccc2)cc1)N(C[C@H]1CC[C@@H]([C@@H]2CC[C@H](CO)O2)O1)C(=O)c1ccc2ccccc2c1 (stereo partly drawn),.,22,.,.,.,.,.,
Cn1nnnc1Sc1ncnc2scc(-c3ccc(-c4ccccc4)cc3)c12,.,100*,.,-4,.,.,23,
N#Cc1ccc(-c2ccc(OCC(=O)NN=Cc3ccncc3)cc2)cc1,.,11,.,6,-7,.,.,
Cc1ccc(-c2nc(-c3ccccn3)no2)cc1Cl,-4,44,-3,22,63,15,.,
O=C(Nc1cccc(S(=O)(=O)N2CCOCC2)c1)c1cn(-c2ccccc2)nc1-c1ccccc1,9,13,28,7,-4,13,.,
OCCC1CN(Cc2cc3c(cc2Cl)OCO3)CCN1C1CCCCC1 (stereo not drawn),-6,20,-24,4,18,-1,.,
O=C(NCc1ccccn1)C1(C(F)(F)F)C/C(=C\CCO)CCCO1 (stereo not drawn),-11,13,1,.,8,4,.,
Cc1csc(CNc2ncnc3ccc(-c4ccoc4)cc23)c1,.,76*,.,-12,-5,.,74*,Full FLuc ctr=54*
Cc1sc2ncnc(N3CCC(C(=O)Nc4nc(-c5cccs5)cs4)CC3)c2c1C,64*,86*,-6,31,-1,40,93*,Full FLuc ctr=43*
Cc1onc(-c2ccccc2)c1C(=O)Nc1ccc(S(=O)(=O)N2CCOCC2)cc1,11,15,2,-5,2,-2,.,
CC(C)[C@@H]1CC[C@@H](C)C[C@H]1OC(=O)C[n+]1cc(-c2ccc(Cl)cc2)n2c1CCCCC2,51,78*,95*,1,22,22,73*,Full FLuc ctr=29
CCOc1ccccc1CN1CCCC(C(=O)Nc2cccc(-n3cccn3)c2)C1 (stereo not drawn),41,26,-5,1,.,-8,.,
NS(=O)(=O)c1cc(Cl)c(NC(=O)COC(=O)c2ccccn2)c(Cl)c1,.,8,.,4,-8,.,.,
CCC(=O)N1N=C(c2cccs2)CC1c1ccc(C)cc1 (stereo not drawn),19,-12,11,3,-6,17,.,
CCn1c(=O)cc(SCC(=O)Nc2cc(OC)c(OC)c(OC)c2)c2ccccc21,7,53*,3,-4,8,-1,19,
COc1cccc(-c2nn(C)c3sc(C(=O)NCc4ccco4)cc23)c1,29,61*,-1,-2,-5,6,40*,Full FLuc ctr=69*
